For this assay, the system named is KB. The assay is described as follows: Cytotoxicity against human KB cells at 10 ug/mL. In kind it is functional. In short, it runs like this: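 KB cell growth was measured in the presence of test material at 10 μg/mL. Values are given as percent inhibition of growth.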

`CO[C@](C(=O)O[C@H]1C[C@H]2[C@]3(C)CC[C@H]4C(C)(C)CCC[C@]4(C)[C@H]3C[C@H](OC(C)=O)[C@]2(C)[C@@H](C=O)[C@@H]1C(C)=O)(c1ccccc1)C(F)(F)F` yielded an inhibition at 10 µg/mL of 30%.

`CC(=O)O[C@H]1C[C@@H]2[C@@]3(C)CCCC(C)(C)[C@@H]3CC[C@@]2(C)[C@@H]2C[C@H](O)[C@@H]3[C@H]([C@H](O)O[C@H]3C)[C@@]12C` registered an inhibition at 10 µg/mL of 30%.

Consider `CO[C@@H]1O[C@@H](C)[C@H]2[C@H]1[C@@]1(C)[C@@H](OC(C)=O)C[C@@H]3[C@@]4(C)CCCC(C)(C)[C@@H]4CC[C@@]3(C)[C@@H]1C[C@@H]2O`, for which the inhibition at 10 µg/mL is 30%.

With `CC[C@@]1(C)CCC[C@]2(C)[C@H]3C[C@H](OC(C)=O)[C@]4(C)[C@H]5[C@@H](OC)O[C@@H](C)[C@@H]5[C@@H](O)C[C@H]4[C@]3(C)CC[C@@H]12`, the inhibition at 10 µg/mL was determined as 30%.

As for `CC(=O)O[C@H]1C[C@H]2[C@@](C)(CC[C@H]3C(C)(C)CCC[C@]23C)[C@@H]2C[C@H](O)[C@@H](C(C)=O)C[C@]21C`, the inhibition at 10 µg/mL was determined as 30%.

As for `CC[C@@]1(C)CCC[C@]2(C)[C@H]3C[C@H](OC(C)=O)[C@]4(C)C[C@H](C(C)=O)[C@@H](O)C[C@H]4[C@]3(C)CC[C@@H]12`, the inhibition at 10 µg/mL came out at 30%.

As for `CC(=O)O[C@H]1C[C@H]2[C@]3(C)CC[C@H]4C(C)(C)CCC[C@]4(C)[C@H]3C[C@H](OC(C)=O)[C@]2(C)[C@@H](C=O)[C@@H]1C(C)=O`, 10 µg/mL produced 30% inhibition.

In turn, `CO[C@H]1O[C@@H](C)[C@H]2[C@H]1[C@@]1(C)[C@@H](OC(C)=O)C[C@@H]3[C@@]4(C)CCCC(C)(C)[C@@H]4CC[C@@]3(C)[C@@H]1C[C@@H]2O` returned an inhibition at 10 µg/mL of 30%.

Turning to `CC[C@@]1(C)CCC[C@]2(C)[C@H]3C[C@H](OC(C)=O)[C@]4(C)[C@@H](C=O)[C@H](C(C)=O)[C@@H](O)C[C@H]4[C@]3(C)CC[C@@H]12`, 10 µg/mL produced 30% inhibition.

Molecule `CC[C@@]1(C)CCC[C@]2(C)[C@H]3C[C@H](OC(C)=O)[C@]4(C)[C@@H]5[C@H]([C@H](C)O[C@H]5O)[C@@H](O)C[C@H]4[C@]3(C)CC[C@@H]12` had an inhibition at 10 µg/mL of 30%.

For the molecule `CO[C@@H]1O[C@](C)(OC)[C@H]2[C@H]1[C@@]1(C)[C@@H](OC(C)=O)C[C@@H]3[C@@]4(C)CCCC(C)(C)[C@@H]4CC[C@@]3(C)[C@@H]1C[C@@H]2O`, the inhibition at 10 µg/mL came out at 30%.

`CO[C@@](C(=O)O[C@H]1C[C@H]2[C@]3(C)CC[C@H]4C(C)(C)CCC[C@]4(C)[C@H]3C[C@H](OC(C)=O)[C@]2(C)[C@@H](C=O)[C@@H]1C(C)=O)(c1ccccc1)C(F)(F)F` yielded an inhibition at 10 µg/mL of 30%.

Regarding `CC(=O)O[C@@H]1O[C@@H](C)[C@H]2[C@H]1[C@@]1(C)[C@@H](OC(C)=O)C[C@@H]3[C@@]4(C)CCCC(C)(C)[C@@H]4CC[C@@]3(C)[C@@H]1C[C@@H]2OC(C)=O`, testing at 10 µg/mL gave an inhibition of 30%.

Turning to `CC[C@@]1(C)CCC[C@]2(C)[C@H]3C[C@H](OC(C)=O)[C@]4(C)[C@H]5[C@H](OC)O[C@@H](C)[C@@H]5[C@@H](O)C[C@H]4[C@]3(C)CC[C@@H]12`, the inhibition at 10 µg/mL is 30%.

For the molecule `CC(=O)O[C@H]1C[C@@H]2[C@@]3(C)CCCC(C)(C)[C@@H]3CC[C@@]2(C)[C@@H]2C[C@H](O)[C@@H](C(C)=O)[C@H](C=O)[C@@]12C`, the inhibition at 10 µg/mL worked out at 30%.

The molecule `CC(=O)O[C@H]1C[C@@H]2[C@@]3(C)CCCC(C)(C)[C@@H]3CC[C@@]2(C)[C@@H]2C[C@H](O)[C@@H](C(C)=O)[C@H](O)[C@@]12C` returned an inhibition at 10 µg/mL of 30%.

As a reminder, the inhibition is the relative decrease from the control value, in per cent.

Values taken from ChEMBL document CHEMBL1150160, “New scalarane class sesterterpenes from an Indonesian sponge, Phyllospongia sp” (2002).
